{"source": "PubChem BioAssay AID489030", "about": "(Sanford-Burnham Center for Chemical Genomics, 2010)", "note": "In all, about 330,000 compounds went through this assay and about 2,400 (0.73%) were called active. Only a selection was taken, and actives are over-represented in it overall. Unmarked numbers belong to inactive results. How the source made its calls: active means inhibition of at least 40% at 20 µM; inactive means the rest.", "data": [{"biological_target": "Apoptotic protease-activating factor 1 (Homo sapiens) (UniProt O14727)", "sequence (O14727 whole entry, looked up)": "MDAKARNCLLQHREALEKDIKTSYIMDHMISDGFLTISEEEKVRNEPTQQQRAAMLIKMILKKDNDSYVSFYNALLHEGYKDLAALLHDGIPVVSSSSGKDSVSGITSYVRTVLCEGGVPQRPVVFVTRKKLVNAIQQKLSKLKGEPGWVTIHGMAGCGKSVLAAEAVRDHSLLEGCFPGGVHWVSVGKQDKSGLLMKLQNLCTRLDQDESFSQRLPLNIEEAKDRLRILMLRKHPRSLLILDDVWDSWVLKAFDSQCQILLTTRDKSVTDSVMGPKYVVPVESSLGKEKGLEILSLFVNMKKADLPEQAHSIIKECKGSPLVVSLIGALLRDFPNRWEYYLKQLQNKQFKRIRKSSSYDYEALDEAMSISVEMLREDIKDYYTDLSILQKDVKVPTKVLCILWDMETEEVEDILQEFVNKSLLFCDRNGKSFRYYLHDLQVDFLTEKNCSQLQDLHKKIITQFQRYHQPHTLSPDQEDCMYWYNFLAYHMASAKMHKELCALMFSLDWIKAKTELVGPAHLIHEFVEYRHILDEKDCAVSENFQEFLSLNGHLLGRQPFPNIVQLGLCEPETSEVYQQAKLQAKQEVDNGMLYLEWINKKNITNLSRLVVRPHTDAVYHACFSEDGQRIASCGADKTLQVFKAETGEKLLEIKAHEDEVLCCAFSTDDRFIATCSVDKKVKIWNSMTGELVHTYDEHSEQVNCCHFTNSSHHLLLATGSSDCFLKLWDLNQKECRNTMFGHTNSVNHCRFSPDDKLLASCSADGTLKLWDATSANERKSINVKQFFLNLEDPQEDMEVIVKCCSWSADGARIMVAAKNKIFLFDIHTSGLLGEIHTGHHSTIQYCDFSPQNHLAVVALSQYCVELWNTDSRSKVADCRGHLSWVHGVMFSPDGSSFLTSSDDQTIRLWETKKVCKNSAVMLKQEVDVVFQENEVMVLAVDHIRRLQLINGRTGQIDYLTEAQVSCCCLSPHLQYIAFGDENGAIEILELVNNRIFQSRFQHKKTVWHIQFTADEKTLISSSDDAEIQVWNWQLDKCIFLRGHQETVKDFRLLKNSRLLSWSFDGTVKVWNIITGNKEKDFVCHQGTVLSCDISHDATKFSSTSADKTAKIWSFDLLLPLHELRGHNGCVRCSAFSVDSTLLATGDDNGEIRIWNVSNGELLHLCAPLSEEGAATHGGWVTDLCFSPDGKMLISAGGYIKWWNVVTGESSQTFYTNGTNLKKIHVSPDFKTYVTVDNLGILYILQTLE", "assay": "blockers of Apaf-1-driven caspase-3 activation – biochemical, DEVD-Rh110 fluorescence, uHTS, primary screen (AID 489030);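 further: plate controls were DMSO wells for no effect and DEVD-CHO caspase inhibitor wells for full effect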", "conditions": "reconstituted apoptosome caspase-3 activity, at 20 µM, active compounds read high", "procedure,_shortened": "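System – cell-free apoptosome with Apaf-1, procaspase-3 and caspase-9 · Buffer or medium – pH 7.5 Hepes buffer with CHAPS, BSA, DTT · Also added – cytochrome c with DEVD-Rh110 · Times – 30 min compound preincubation, 50 min activation, room temperature · Technique – Rh110 fluorescence intensity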", "values": [{"smiles": "COc1ccc(C2/C(=C(/O)c3ccccc3)C(=O)C(=O)N2C)c(OC)c1", "note": "(stereo unspecified)", "inhibition": "2.34%"}, {"smiles": "Cc1ccc(C(C)C)cc1OCC(=O)Nc1ccccc1N1CCCC1", "inhibition": "16.1%"}, {"smiles": "COc1ccc2nc(N3CCN(C(=O)c4ccc([N+](=O)[O-])o4)CC3)sc2c1", "inhibition": "4.35%"}, {"smiles": "CCOC(=O)N1CCC(=NNC(N)=O)CC1", "inhibition": "1.89%"}, {"smiles": "COc1ccc(N2CCN(C(=O)c3cn(C)c4ccc(S(=O)(=O)N5CCOCC5)cc4c3=O)CC2)cc1", "inhibition": "-4.77%"}, {"smiles": "Cc1ccc(NC(=O)CN(C)C(=O)Cn2nnc(-c3ccccc3)n2)cc1", "inhibition": "8.51%"}, {"smiles": "CCN(CC(=O)NCc1cccs1)C(=O)c1ccccc1F", "inhibition": "-6.38%"}, {"smiles": "CC(NC(=O)c1ccccc1SCC(=O)N1CCCC1)c1ccccc1", "note": "(stereo unspecified)", "inhibition": "41.6% (active)"}, {"smiles": "C#CCOCCOCCOCCNc1nc(N2CCN(C(=O)[C@H](CCC(=O)O)n3cc(C(N)CO)nn3)CC2)nc(N2CCN(C(=O)[C@H](CCCCN)n3cc(C(N)CC(C)C)nn3)CC2)n1", "note": "(stereo partly specified)", "inhibition": "2.63%"}, {"smiles": "CCCCn1c(N)c(N(CCC(C)C)C(=O)c2ccc([N+](=O)[O-])o2)c(=O)[nH]c1=O", "inhibition": "5.92%"}, {"smiles": "COCCNC(=O)c1ccccc1-c1nc(-c2ccccc2Cl)no1", "inhibition": "6.12%"}, {"smiles": "COC(=O)c1noc(C)c1-c1ccnn1C(=O)c1ccc(Cl)cc1", "inhibition": "10.5%"}, {"smiles": "CCN1C(=O)N[C@@H](CCc2ccccc2)C(C(=O)OC)=C1C", "inhibition": "17.6%"}, {"smiles": "O=C(C1CCN(c2nnc(-n3cccc3)s2)CC1)N1CCc2ccccc2C1", "inhibition": "6.9%"}, {"smiles": "Oc1ccc(/C=N/N(Cc2ccccc2)c2ccccc2)cc1", "inhibition": "8.85%"}, {"smiles": "CN1CCN(/N=C2/C(=O)Nc3ccc([N+](=O)[O-])cc32)CC1", "inhibition": "-6.13%"}, {"smiles": "COc1ccc(/C=C2/C(=O)OCc3cc(OC)c(OC)cc32)c(OC)c1", "inhibition": "6.28%"}, {"smiles": "CSc1ccc(CCNC(=O)C2CCN(c3nnc(-n4cccc4)s3)CC2)cc1", "inhibition": "0.72%"}, {"smiles": "CCCCc1nc2cc(C(=O)N3CCCCC3CCO)ccc2o1", "note": "(stereo unspecified)", "inhibition": "5.2%"}, {"smiles": "CC(C)CC[n+]1ccn(C2=C([O-])c3ccccc3C(=O)/C2=N\\S(=O)(=O)c2ccccc2)c1", "inhibition": "55.3% (active)"}, {"smiles": "Clc1ccccc1CSc1nnc(-c2ccco2)c(-c2ccco2)n1", "inhibition": "49.9% (active)"}, {"smiles": "COc1ccc(C(CNC(=O)c2ccc(S(=O)(=O)Nc3ccccc3F)cc2)N(C)C)cc1", "note": "(stereo unspecified)", "inhibition": "56.5% (active)"}, {"smiles": "CN(C)CCOc1ccc(Cl)cc1C(C)(C)C", "inhibition": "4.15%"}, {"smiles": "COc1cc2ccccc2cc1C(=O)N1CCOCC1", "inhibition": "-7.91%"}, {"smiles": "Oc1c(C=Nc2cccc3nsnc23)ccc2ccccc12", "inhibition": "95.8% (active)"}, {"smiles": "COCCNc1nc(-n2nc(C)cc2C)nc2sc3c(c12)CCCC3", "inhibition": "8.1%"}, {"smiles": "O=C(NCC1CC1)c1onc(CSc2ccccc2)c1C(=O)NCC1CC1", "inhibition": "14.7%"}, {"smiles": "CCC(CO)Oc1cc(NCc2ccccc2)c2ncn(C3CCCC3)c2c1", "note": "(stereo unspecified)", "inhibition": "32.6%"}, {"smiles": "O=C(c1ccc(Br)o1)N1CCN(CCOc2ccccc2)CC1", "inhibition": "5.93%"}, {"smiles": "CCOC(=O)N1CCC(NC(=O)C(C)n2c3ccccc3c3cnn(C)c(=O)c32)CC1", "note": "(stereo unspecified)", "inhibition": "44.6% (active)"}, {"smiles": "COC(=O)CN1C(C)=Nc2ccc(Br)cc2C1c1ccccc1", "note": "(stereo unspecified)", "inhibition": "4.57%"}, {"smiles": "CCOc1ccccc1NC(=O)Cn1nnc(C(=O)NCc2cccs2)c1N", "inhibition": "-4.26%"}, {"smiles": "Cc1cc(N2CCCC2)ccc1NC(=O)COc1ccc(Cl)cc1", "inhibition": "62.2% (active)"}, {"smiles": "NC(=O)c1ccc(-c2csnn2)cc1", "inhibition": "-3.94%"}, {"smiles": "CCOC(=O)N1CCC(NC(=O)CCc2ccccc2)CC1", "inhibition": "-3.62%"}, {"smiles": "O=C(O/N=C(/c1ccccc1)c1ccncc1)c1ccccc1[N+](=O)[O-]", "inhibition": "-9.34%"}, {"smiles": "CCC(C)Sc1nc2c(c(=O)[nH]c(=O)n2C)n1CC(O)COc1cccc2ccccc12", "note": "(stereo unspecified)", "inhibition": "22.5%"}, {"smiles": "CCN1C(=O)N[C@@H](c2ccccc2)C(C(=O)OC)=C1C", "inhibition": "-2.25%"}, {"smiles": "O=C(O)COCC(=O)NCc1csc2ccc(Cl)cc12", "inhibition": "-14.6%"}, {"smiles": "CC[N+](C)(CC)CCC[n+]1c(-c2ccccc2)c2cc(N)ccc2c2ccc(N)cc21", "inhibition": "98.2% (active)"}, {"smiles": "CN(C)S(=O)(=O)c1ccc2oc(SCC(=O)Nc3ccccc3F)nc2c1", "inhibition": "61.1% (active)"}, {"smiles": "c1ccc(-c2cc(N3CCCCC3)c3ccccc3n2)cc1", "inhibition": "-0.639%"}, {"smiles": "CCOC(=O)c1sc(C)c2c1NC(C)(c1cccc3ccccc13)NC2=O", "note": "(stereo unspecified)", "inhibition": "28%"}, {"smiles": "COc1ccc(/C=C/c2c(-c3cccc(C)c3)oc3ccc(-c4ccc5c(c4)OCO5)cc23)cc1", "inhibition": "-2.24%"}, {"smiles": "Cn1c(=O)c2c(nc(N3CCOCC3)n2CCNC2=NCCC2)n(C)c1=O", "inhibition": "9.61%"}, {"smiles": "Cc1ccc(F)cc1NC(=O)Cc1nn(C)c(=O)c2ccccc12", "inhibition": "-8.15%"}, {"smiles": "COc1ccc(-n2nnnc2SCC(=O)c2ccc(OC)c(OC)c2)cc1", "inhibition": "1%"}, {"smiles": "CCOc1ccc(C(=O)CCN2CCOCC2)cc1", "inhibition": "2.64%"}, {"smiles": "COc1cc(CC(=O)N/N=C/c2ccccc2)c([N+](=O)[O-])cc1OC", "inhibition": "8.78%"}, {"smiles": "O=C1NC(c2ccc(-c3ccccc3[N+](=O)[O-])o2)C(C(=O)c2ccc(Cl)cc2)C(O)(C(F)(F)F)N1", "note": "(stereo unspecified)", "inhibition": "36.8%"}, {"smiles": "O=C(CN1CCOCC1)N/N=C/c1ccc(-c2ccc(Br)cc2)o1", "inhibition": "-12%"}, {"smiles": "CN(CC(=O)Nc1ccccc1Cl)C(=O)c1ccccc1SCC(=O)N1CCCC1", "inhibition": "-3.37%"}, {"smiles": "CN(Cc1ccccc1)C(=O)c1ccc(NC2=NC3CS(=O)(=O)CC3S2)cc1", "note": "(stereo unspecified)", "inhibition": "-0.97%"}, {"smiles": "COc1cc(OC)cc(C(=O)OCC(=O)Nc2sccc2C(N)=O)c1", "inhibition": "-0.564%"}, {"smiles": "Cc1nnc(Sc2nc3c(c(=O)[nH]c(=O)n3C)n2Cc2ccccc2)s1", "inhibition": "21%"}, {"smiles": "COc1ccc(C(CNC(=O)c2cc3c(s2)CCCC3)N2CCOCC2)cc1", "note": "(stereo unspecified)", "inhibition": "33.5%"}, {"smiles": "CC(=O)OCC(COC(C)=O)OC(C)=O", "inhibition": "6.7%"}, {"smiles": "CCCCCCCCCCOC(=O)Cn1c(COc2ccc(C)cc2)[n+](C)c2ccccc21", "inhibition": "77.7% (active)"}, {"smiles": "COc1ccc(N2CCN(CCNC(=O)c3nnc(Cc4c(F)cccc4Cl)o3)CC2)cc1", "inhibition": "-8.42%"}, {"smiles": "CCOc1ccc(N=C2NC(=O)S/C2=C\\c2ccc(O)cc2)cc1", "inhibition": "-72%"}, {"smiles": "Cc1cnc(NC(=O)c2ccccn2)s1", "inhibition": "-31.2%"}, {"smiles": "O=C1NNC(c2ccccc2)=N/C1=C\\c1ccc(Cl)cc1", "inhibition": "50.6% (active)"}, {"smiles": "Cc1noc(C)c1CSc1nnc2ccc3ccccc3n12", "inhibition": "-5%"}, {"smiles": "Oc1ccc(N=Cc2c(O)ccc3ccccc23)cc1", "inhibition": "87.2% (active)"}, {"smiles": "CCOC(=O)N1CCC(NC(=O)CCc2cn(C)c3ccccc23)CC1", "inhibition": "0.184%"}, {"smiles": "COc1ccc(NS(=O)(=O)c2cccc3nsnc23)cc1Cl", "inhibition": "-0.325%"}, {"smiles": "Clc1ccc(C2=CSC3=Nc4cccc5cccc(c45)N23)cc1", "inhibition": "90% (active)"}, {"smiles": "CCC(=O)Nc1ccc2nn(-c3ccc(F)cc3)nc2c1", "inhibition": "17.5%"}, {"smiles": "Cc1ccc(S(=O)(=O)N2CCN(C(=O)N3CCOCC3)CC2)c(C)c1", "inhibition": "-7.82%"}, {"smiles": "CN(C)CCCN(C(=O)c1ccc(S(=O)(=O)N2CCCc3ccccc32)cc1)c1nc2ccc(F)cc2s1", "inhibition": "23.6%"}, {"smiles": "Cc1ccc(S(=O)(=O)N2CCN(C(=O)Cn3c(=O)cnc4ccccc43)CC2)c(C)c1", "inhibition": "-0.646%"}, {"smiles": "CC(C)[C@@H]1COC(c2cccc(C3=N[C@H](C(C)C)CO3)c2)=N1", "inhibition": "9.42%"}, {"smiles": "COc1cc(C(=O)NC2CCN(Cc3ccccc3)CC2)cc(Cl)c1OC(C)C", "inhibition": "4.18%"}, {"smiles": "CN(C)c1ccc(/C=N/Nc2cc(N3CCOCC3)nc(N3CCOCC3)n2)cc1", "inhibition": "1.31%"}, {"smiles": "CCNC(=O)COC(=O)CCNC(=O)c1cccc(C)c1", "inhibition": "-4.69%"}, {"smiles": "CCC(CO)Oc1cc(NC(=O)c2ccc(Cl)cc2)c2ncn(C(C)C)c2c1", "note": "(stereo unspecified)", "inhibition": "11.6%"}, {"smiles": "CC(C)n1cnc2c(NCc3ccccc3)cc(OCC3CCN(C)CC3)cc21", "inhibition": "96.4% (active)"}, {"smiles": "CCOC(=O)c1ccc(Nc2cc3ccccc3c(=O)[nH]2)cc1", "inhibition": "92.5% (active)"}, {"smiles": "CCN1C(=O)c2cccc3c(S(=O)(=O)Nc4ccccc4O)ccc1c23", "inhibition": "5.31%"}, {"smiles": "O=c1cc(CN2CCN(S(=O)(=O)/C=C/c3ccccc3)CC2)c2ccc(O)cc2o1", "inhibition": "21.6%"}, {"smiles": "CC(=O)OC(COc1ccc(F)cc1)Cn1cnc2ccccc21", "note": "(stereo unspecified)", "inhibition": "17.3%"}, {"smiles": "Cc1ccc(-c2ccc(/C=N/NC(=O)CN3CCOCC3)o2)cc1[N+](=O)[O-]", "inhibition": "73.9% (active)"}, {"smiles": "O=C(Cc1cc(=O)[nH][nH]1)N/N=C/c1ccccc1[N+](=O)[O-]", "inhibition": "40.8% (active)"}, {"smiles": "OCCn1c(-c2ccccc2)csc1=Nc1ccccc1", "inhibition": "16.7%"}, {"smiles": "COc1ccc(Cl)cc1N(CC(=O)N/N=C/c1ccc(OCC(N)=O)cc1)S(C)(=O)=O", "inhibition": "9.06%"}, {"smiles": "CC(C)(C)C(=O)N1CCC[C@@]1(CO)C(=O)O", "inhibition": "6.37%"}]}]}
